This passage reports IC50 results from ChEMBL document CHEMBL1122048, “Adriamycin analogues. Preparation of 9,10-anhydrodaunorubicin, 9,10-anhydroadriamycin, and some related compounds” (1982).

Molecules are shown by their SMILES. Bounds are passed on as bounds.

In the experiment the test system is CCRF-CEM. The experiment is described as follows: In vitro growth inhibitory activity against CCRF-CEM (human lymphoblastic leukemic) cells. Type of experiment: functional. The conditions noted are these: read-out: ID50 (the source's name). The procedure, abridged: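 Human lymphoblastic leukemia CCRF-CEM cultures exposed to drug for 48 h. The value is the concentration inhibiting culture growth by 50% relative to untreated controls.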
Consider `COc1cccc2c1C(=O)c1c(O)c3c(c(O)c1C2=O)C=C(C(C)=O)CC3`, for which the IC50 is greater than 10 µM.

As for `COc1cccc2c1C(=O)c1c(O)c3c(c(O)c1C2=O)C[C@@](O)(C(=O)CO)C[C@@H]3O[C@H]1C[C@H](N)[C@H](O)[C@H](C)O1` [DOXORUBICIN], the IC50 stood at 0.066 µM. The result for `COc1cccc2c1C(=O)c1c(O)c3c(c(O)c1C2=O)C=C(C(C)=O)C[C@@H]3OC1CC(NC(=O)C(F)(F)F)C(O)C(C)O1` (stereo partly drawn) reads 2.56 µM; that for `COc1cccc2c1C(=O)c1c(O)c3c(c(O)c1C2=O)C=C(C(=O)CO)C[C@@H]3OC1CC(N)C(O)C(C)O1` (stereo partly drawn), 2.31 µM. The result for `COc1ccc(C(OCC(=O)C2=Cc3c(O)c4c(c(O)c3[C@@H](OC3CC(N)C(O)C(C)O3)C2)C(=O)c2c(OC)cccc2C4=O)(c2ccccc2)c2ccccc2)cc1` (stereo partly drawn) reads greater than 5 µM; that for `CCCCC(=O)OCC(=O)[C@]1(O)Cc2c(O)c3c(c(O)c2[C@@H](OC2CC(NC(=O)C(F)(F)F)C(O)C(C)O2)C1)C(=O)c1c(OC)cccc1C3=O` (stereo partly drawn), 0.23 µM; that for `COc1cccc2c1C(=O)c1c(O)c3c(c(O)c1C2=O)C[C@@H](C(C)=O)CC3`, greater than 10 µM.

As for `COc1ccc(C(OCC(=O)C2=Cc3c(O)c4c(c(O)c3[C@@H](OC3CC(NC(=O)C(F)(F)F)C(O)C(C)O3)C2)C(=O)c2c(OC)cccc2C4=O)(c2ccccc2)c2ccccc2)cc1` (stereo partly drawn), the IC50 is greater than 5 µM.

Regarding `COc1cccc2c1C(=O)c1c(O)c3c(c(O)c1C2=O)CC(C(C)=O)C[C@@H]3OC1CC(NC(=O)C(F)(F)F)C(O)C(C)O1` (stereo partly drawn), the IC50 came to 3.95 µM.

As to `CCCCC(=O)OCC(=O)[C@@H]1Cc2c(O)c3c(c(O)c2[C@@H](OC2CC(NC(=O)C(F)(F)F)C(O)C(C)O2)C1)C(=O)c1c(OC)cccc1C3=O` (stereo partly drawn), the IC50 was determined as 4.71 µM. Next, `COc1cccc2c1C(=O)c1c(O)c3c(c(O)c1C2=O)C=C(C(C)=O)C[C@@H]3O`: 10 µM; `CCCCC(=O)OCC(=O)C1=Cc2c(O)c3c(c(O)c2[C@@H](OC2CC(NC(=O)C(F)(F)F)C(O)C(C)O2)C1)C(=O)c1c(OC)cccc1C3=O` (stereo partly drawn): 2.7 µM; `COc1cccc2c1C(=O)c1c(O)c3c(c(O)c1C2=O)C[C@@](O)(C(C)=O)C[C@@H]3O[C@H]1C[C@H](N)[C@H](O)[C@H](C)O1` [DAUNORUBICIN]: 0.04 µM.
